This is one part of a sample in which hits are shown more often than they occur.
V-ATPase pH = regulators of yeast V-ATPase proton pumping, primary screen, pHLuorin cytosolic pH fluorescence | response, % at 10 µM | AID 504577, 2011 | 0.37% of 350,000 active | S. cerevisiae; in the data active = response mostly above about 7.3%, no sharp cut-off; inactive = mostly below about 5.4%; note: actives read high
Dynein cargo inh = inhibitors of GR-EGFP nuclear translocation, primary screen, dynein cargo transport inhibitor project, imaging, high-content, 3617.4 mouse cells | test concentration mostly 20 µM; stimulated with dexamethasone, 1 µM; stronger effect = lower value | z-score, hits read low | 0.47% of 220,000 active;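 active = plate z-score of nuclear minus cytoplasmic receptor signal below a set negative limit, without overly bright fluorescence or cell loss, cut at about -3.5 in these data, passing the limit was not always enough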;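 note: z-score of nuclear minus cytoplasmic ring GR-EGFP intensity difference per well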
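Buffer or medium: tetracycline-free induction medium containing charcoal-stripped FBS / Reagent: dexamethasone agonist, 1.0 µM final, for 30 min / Technique: automated 10x imaging of fixed Hoechst-stained cells / Times: induction 48 h, compound 1 h, agonist 30 min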
pCIP destab = p/CIP-EGFP fusion destabilizers, primary screen, fluorescence, F442A cells. Q05BA5. 16 h. decrease of EGFP signal, % at 10 µM. 0.01% of 290,000 active;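 active = EGFP signal decrease of at least 30% at 10 µM or well 3 SD below plate mean, unless failing retest; inactive = the rest, including hits failing retest or dose response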
ABCB6 inh MLPCN = ABCB6 transporter inhibitors, primary screen, K562-ABCB6 cells, flow cytometry, MLPCN library | AID 602162, 2011 | fluorescence ratio to DMSO, % at 10 µM | K562-ABCB6 porphyrin accumulation, 1 h; stronger effect = lower value | ATP-binding cassette sub-family B member 6 (Homo sapiens), Q9NP58 | 0.19% of 360,000 active;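 active = fluorescence ratio to DMSO below 75%, the collection mean minus 3 SD; inconclusive = too few cells collected in the well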;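 note: signal is porphyrin accumulated inside mitochondria; lower ratio means ABCB6 inhibition with less porphyrin fluorescence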
Target sequence (Q9NP58 whole entry, looked up): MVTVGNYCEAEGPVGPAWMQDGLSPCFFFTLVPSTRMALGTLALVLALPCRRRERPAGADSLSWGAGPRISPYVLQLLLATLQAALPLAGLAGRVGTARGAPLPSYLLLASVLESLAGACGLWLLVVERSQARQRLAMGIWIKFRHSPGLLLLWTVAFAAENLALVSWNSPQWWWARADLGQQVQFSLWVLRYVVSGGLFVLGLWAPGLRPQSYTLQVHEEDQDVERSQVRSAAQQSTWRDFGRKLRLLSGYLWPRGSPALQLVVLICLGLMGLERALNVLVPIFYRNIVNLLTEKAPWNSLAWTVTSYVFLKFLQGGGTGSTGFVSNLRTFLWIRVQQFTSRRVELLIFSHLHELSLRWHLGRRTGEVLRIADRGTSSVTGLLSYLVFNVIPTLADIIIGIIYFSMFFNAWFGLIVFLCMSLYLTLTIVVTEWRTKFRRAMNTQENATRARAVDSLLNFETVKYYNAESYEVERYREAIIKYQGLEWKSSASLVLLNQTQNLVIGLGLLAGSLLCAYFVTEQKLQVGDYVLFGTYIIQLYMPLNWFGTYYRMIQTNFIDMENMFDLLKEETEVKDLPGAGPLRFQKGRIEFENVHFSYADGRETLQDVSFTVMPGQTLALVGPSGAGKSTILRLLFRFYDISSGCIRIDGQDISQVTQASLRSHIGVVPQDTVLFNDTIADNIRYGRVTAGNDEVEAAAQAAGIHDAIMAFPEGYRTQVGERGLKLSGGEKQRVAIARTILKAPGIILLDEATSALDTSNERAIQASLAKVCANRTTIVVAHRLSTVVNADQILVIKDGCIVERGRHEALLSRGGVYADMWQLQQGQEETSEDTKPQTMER
KCC2 mod = KCC2 cotransporter modulators, thallium flux, primary screen, cell-based, HEK293 KCC2, FluoZin-2 fluorescence, MLSMR | Solute carrier family 12 member 5 (Homo sapiens), Q9H2X9 | KCC2 cells, thallium flux FluoZin-2 fluorescence | B-score of Tl+ flux slope (higher = more flux/activation; lower = inhibition) at 10 µM | 2.2% of 190,000 active;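 active = thallium flux slope and its plate-corrected score both differing from the plate sample mean at a set confidence after two filtering rounds, in either direction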;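 note: slope of fluorescence scaled to starting intensity during 10 to 20 s after thallium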
KCC2 secondary = KCC2 modulators in sodium-free buffer, confirmation, cell-based, HEK293 KCC2, thallium flux, secondary assay | FluoZin2 fluorescence; stronger effect = higher value | 15% of 3,700 active | shares compounds with KCC2 mod | normalised thallium flux (F/F0 slope) at 10 µM | AID 1713, 2009;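 active = thallium flux slope above the same plate's solvent-only control mean plus 3 SD; inconclusive = the two replicate wells disagree; inactive = no significant difference from solvent-only control wells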
KCC2 bumet counter = thallium flux persisting under bumetanide in KCC2 cells, confirmation, counter-screen for KCC2 modulator project, cell-based, HEK293 KCC2, FluoZin2, secondary assay 3. shares compounds with KCC2 mod. AID 1714, 2009. HEK293-KCC2 + bumetanide/ouabain; stronger effect = higher value. 49% of 3,700 active. normalized thallium flux at 10 µM;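 active = thallium entry rate above the same plate's blocked-transporter control wells by more than 3 SD; inconclusive = the two repeat wells disagree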;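 note: raw slope of fluorescence over initial fluorescence between 10 and 20 s after thallium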
KCC2 secondary2 = KCC2 modulators without ouabain present, confirmation, cell-based, HEK293 KCC2, thallium flux, FluoZin2, secondary assay 2; normalized thallium flux at 10 µM; shares compounds with KCC2 mod; 23% of 3,700 active; thallium flux FluoZin2 fluorescence; actives lie on both sides; F/F0 rise rate, 10–20 s post-thallium;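 active = thallium flux slope more than 3 SD above or below the plate's solvent-only control mean, mostly below; inconclusive = the two repeat wells disagreed; inactive = no significant shift from solvent-only controls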
HEK293 Tl flux = thallium flux modulation in parental HEK cells, confirmation, counter-screen for KCC2 modulator project, cell-based, counterscreen 1; HEK293 parental cells, thallium flux FluoZin2, ouabain; baseline-ratio fluorescence slope, 10–20 s after thallium; shares compounds with KCC2 mod; AID 1716, 2009; 46% of 3,700 active; thallium flux rate (normalised fluorescence) at 10 µM;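 active = thallium flux rate significantly above the same plate's solvent-only control wells, beyond their mean plus 3 SD; inconclusive = the two replicate wells gave conflicting results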
KCC2 ouabain = KCC2 inhibitors and activators, ouabain retest, confirmation, HEK-KCC2 cells; raw Tl+ flux slope (below DMSO = inhibition, above = activation) at 10 µM; AID 1717, 2009; 48% of 3,700 active; shares compounds with KCC2 mod; HEK293-KCC2, thallium flux FluoZin2 fluorescence; bidirectional: low = inhibitor, high = activator;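 active = thallium flux slope beyond 3 SD from same-plate DMSO control mean in most replicates, usually higher, sometimes lower; inconclusive = repeat tests gave conflicting results; inactive = no significant difference from controls in most replicates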;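 note: slope of initial-normalized fluorescence between seconds 10 and 20 after thallium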
HEK293 Tl flux2 = native HEK Tl+ uptake effects, second counter-screen – HEK cells, counterscreen 2, counter-screen for KCC2 modulator project, confirmation; shares compounds with KCC2 mod; HEK293 parental, thallium flux FluoZin-2 fluorescence slope; thallium flux slope at 10 µM; 33% of 3,700 active; AID 1718, 2009;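 active = thallium flux slope above the same plate's solvent-control mean plus 3 SD in both duplicate wells; inconclusive = duplicate wells that disagreed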;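 note: run without ouabain in cells lacking the KCC2 cotransporter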
Of the large screens only hits and unclear results are named; the others gave an inactive call (follow-up assays come after a bar, where shown).

Cc1sc2nc(C(C)C)nc(SCC(=O)N3CCN(C(=O)c4ccco4)CC3)c2c1C	none (no result: KCC2 mod) | KCC2 secondary inactive | KCC2 bumet counter 0.017 | KCC2 secondary2 inactive | HEK293 Tl flux 0.012 | KCC2 ouabain inactive | HEK293 Tl flux2 0.012
O=C(CCn1c(=O)[nH]c2ccsc2c1=O)N(CCc1ccccc1)Cc1ccccc1	none (no result: KCC2 mod) | KCC2 secondary inactive | KCC2 bumet counter inactive | KCC2 secondary2 inactive | HEK293 Tl flux inactive | KCC2 ouabain inconclusive | HEK293 Tl flux2 inactive
Cc1ccccc1-c1nc(CS(=O)(=O)CC(=O)NCCN2CCCC2)c(C)o1	none (no result: Dynein cargo inh, KCC2 mod)
C=CSc1sc(Cl)c(N2CCOCC2)c1[N+](=O)[O-]	none
COc1ccc(OC)c(CN2CCN(c3ccccc3OC)CC2)c1	KCC2 mod 8.8 | KCC2 secondary inactive | KCC2 bumet counter inactive | KCC2 secondary2 inactive | HEK293 Tl flux inactive | KCC2 ouabain inactive | HEK293 Tl flux2 inactive
Fc1ccccc1NC(=S)NNc1ncc(C(F)(F)F)cc1Cl	KCC2 mod 6.91 | KCC2 secondary inactive | KCC2 bumet counter 0.0522 | KCC2 secondary2 inactive | HEK293 Tl flux 0.0112 | KCC2 ouabain inconclusive | HEK293 Tl flux2 0.0105
O=C(CSc1nnc(-c2ccc3c(c2)OCO3)o1)Nc1ncc(C(F)(F)F)cc1Cl	KCC2 mod 27 | KCC2 secondary 0.016 | KCC2 bumet counter 0.042 | KCC2 secondary2 inactive | HEK293 Tl flux inconclusive | KCC2 ouabain 0.045 | HEK293 Tl flux2 inconclusive
Cc1ccc(C(=O)NC(=S)Nc2ccccc2N2CCCC2)cc1[N+](=O)[O-]	KCC2 mod 5.5 | KCC2 secondary inactive | KCC2 bumet counter 0.042 | KCC2 secondary2 inactive | HEK293 Tl flux 0.018 | KCC2 ouabain 0.04 | HEK293 Tl flux2 0.012
CN(C(=O)CSc1ncnc2sc(-c3ccccc3)cc12)C1CCS(=O)(=O)C1 (stereo not drawn)	KCC2 mod 138 | KCC2 secondary inactive | KCC2 bumet counter 0.107 | KCC2 secondary2 0.108 | HEK293 Tl flux 0.115 | KCC2 ouabain 0.102 | HEK293 Tl flux2 0.114
O=C(/C=C/c1ccco1)NC(=S)Nc1ccccc1N1CCCC1	KCC2 mod 3.2 | KCC2 secondary inactive | KCC2 bumet counter 0.028 | KCC2 secondary2 inactive | HEK293 Tl flux 0.011 | KCC2 ouabain inactive | HEK293 Tl flux2 inactive
N#CCCN(Cc1cccs1)C(=O)Nc1ccccc1	none
S=c1[nH]nc(-c2ccc(Cl)cc2)n1/N=C/c1cccs1	KCC2 mod 22.5 | KCC2 secondary inactive | KCC2 bumet counter 0.025 | KCC2 secondary2 0.0423 | HEK293 Tl flux 0.0305 | KCC2 ouabain 0.0415 | HEK293 Tl flux2 0.0239
Cc1cccc(NC(=S)N/N=C/c2ccc3c(c2)OCO3)c1	KCC2 mod 10 | KCC2 secondary inactive | KCC2 bumet counter 0.015 | KCC2 secondary2 inactive | HEK293 Tl flux 0.028 | KCC2 ouabain 0.027 | HEK293 Tl flux2 inconclusive
CCN1CCN(C(c2ccccc2)c2nnnn2Cc2ccccc2)CC1 (stereo not drawn)	KCC2 mod -4.9 | KCC2 secondary inactive | KCC2 bumet counter inactive | KCC2 secondary2 inactive | HEK293 Tl flux inactive | KCC2 ouabain inactive | HEK293 Tl flux2 inactive
COc1cccc(NC(=O)CN(C)C(=O)/C=C/c2ccc3ccccc3n2)c1	none (no result: Dynein cargo inh, pCIP destab, KCC2 mod)
Cc1cccc(OCc2n[nH]c(=S)n2Cc2ccccc2)c1	KCC2 mod 8.9 | KCC2 secondary 0.013 | KCC2 bumet counter 0.062 | KCC2 secondary2 inactive | HEK293 Tl flux 0.018 | KCC2 ouabain inactive | HEK293 Tl flux2 0.012
Cc1ccc(S(=O)(=O)N2CCCC2C(=O)Nc2nc3c(s2)CCCC3)cc1 (stereo not drawn)	KCC2 mod -3.2 | KCC2 secondary inactive | KCC2 bumet counter inactive | KCC2 secondary2 inactive | HEK293 Tl flux inactive | KCC2 ouabain 0.016 | HEK293 Tl flux2 inactive
Cc1ccc(-c2nn(Cc3ccccc3)cc2/C=C/C(=O)O)cc1C	KCC2 mod -8.09 | KCC2 secondary inactive | KCC2 bumet counter inactive | KCC2 secondary2 0.021 | HEK293 Tl flux inactive | KCC2 ouabain 0.0111 | HEK293 Tl flux2 inactive
COc1cccc(C(=O)/C=C/c2ccc(N3CCCCC3)c([N+](=O)[O-])c2)c1	none
Cc1nc2c(cnn2-c2ccccc2Cl)c(=O)n1-c1ccc(N2CCC(C)CC2)cc1	none (no result: KCC2 mod) | KCC2 secondary inactive | KCC2 bumet counter inactive | KCC2 secondary2 inactive | HEK293 Tl flux inactive | KCC2 ouabain inactive | HEK293 Tl flux2 inactive
Cn1c(CSCc2ccccc2)nnc1SCC(=O)Nc1nccs1	KCC2 mod 6.2 | KCC2 secondary inactive | KCC2 bumet counter inactive | KCC2 secondary2 inactive | HEK293 Tl flux inactive | KCC2 ouabain inactive | HEK293 Tl flux2 inactive
Cc1cccc(Nc2n[nH]c(=S)s2)c1C	KCC2 mod -5.3 | KCC2 secondary inactive | KCC2 bumet counter inactive | KCC2 secondary2 0.017 | HEK293 Tl flux inactive | KCC2 ouabain 0.0074 | HEK293 Tl flux2 inconclusive
O=C(NC(=S)Nc1ccccc1N1CCCC1)c1ccco1	KCC2 mod 134 | KCC2 secondary 0.042 | KCC2 bumet counter 0.11 | KCC2 secondary2 0.056 | HEK293 Tl flux 0.072 | KCC2 ouabain 0.068 | HEK293 Tl flux2 0.062
Cc1ccc(S(=O)(=O)N2C[C@H]3C(=O)C[C@@H](c4ccccc4)N(S(=O)(=O)c4ccccc4)[C@H]3C[C@H]2c2ccccc2)cc1	none (no result: V-ATPase pH, Dynein cargo inh, pCIP destab, KCC2 mod)
CC1CCN(C(=O)CSc2ccc(-c3ccc(F)cc3)nn2)CC1	KCC2 mod -5.29 | KCC2 secondary inactive | KCC2 bumet counter inconclusive | KCC2 secondary2 0.0209 | HEK293 Tl flux inactive | KCC2 ouabain 0.015 | HEK293 Tl flux2 inactive
O=S(=O)(c1ccccc1)N1CCn2c(nc3ccccc32)C1	none (no result: KCC2 mod) | KCC2 secondary inactive | KCC2 bumet counter inconclusive | KCC2 secondary2 inactive | HEK293 Tl flux inactive | KCC2 ouabain inactive | HEK293 Tl flux2 inactive
